This note sets out measurements from the RNAGym collection of RNA variant scans (doi:10.1126/science.aae0568).

The chains are these.
B1: tRNA (parent)
chain: GUUCCGUUGGCGUAAUGGUAACGCGUCUCCCUCCUAAGGAGAAGACUGCGGGUUCGAGUCCCGUACGGAACG

Fewer inactive variants are shown than the library holds.

The variants in the data set derive from B1. The data set can be described thus: yeast fitness relative to wild type (ratio to wild type); higher = fitter; tRNA-Arg(CCU), competitive growth, 37 C, YPD. The method, boiled down: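 Amplicons of the tRNA-Arg(CCU) gene were sequenced, 100-nucleotide paired-end, from the start population and from each end population of a pooled yeast competition. The competition, in six parallel replicates, lasted 24 hours in YPD at 37°C. Fitness relative to wild type was calculated from changes in genotype frequencies. Genotypes had to have ≥ 100 starting reads, and estimates < 0.5 were set to 0.5.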
Turning to GUUCCGUUGGCGUAAUGGUAACGCGUCUCCCUCCUAAGGAAAAGACUGCGGGUUCGAGUAUCGUACGGUACG [G41A C60A C61U A69U], the yeast fitness was at most 0.5.

As for GUUCCGUUGGCGUAAUGGUAACGCGUCUCCCUCCUAAGGACAAGAGUGCGGGUUCGAGCUCCGUACGGAACG [G41C C46G U59C C60U], the yeast fitness was at most 0.5. Turning to GUUCCGUUGGCGUAAUGGUAACGCGUCUCCCUCCUAAGGAAAAGACUGAGGGUUCGAGUCCUGUACGCAACG [G41A C49A C62U G68C], the yeast fitness is at most 0.5. Next, GUUCCGUUGGCGUAAUGGUAACGCGUCUCCCUCCUAAGGACAAGACUGCGGGUUCGAGUCCCGUCCGGAUCG [G41C A65C A70U]: 0.641; GUUCCGUUGGCGUAAUGGUAACGCGUCUCCCUCCUAAGGUGAAGACUGCGGGAUCGAGUCCCGUACGGAACG [A40U U53A]: 0.774; GUUCCGUUGGCGUAAUGGUAACGCGUCUCCCUCCUAAGGUGAAGACUGCGGGGUCGAGUCCCGUACGGAACG [A40U U53G]: 0.638.

For GUUCCGUUGGCGUAAUGGUAACGCGUCUCCCUCCUAAGGAAACGACUGGGGGUUCGGGUCCCGUACGGAACG [G41A A43C C49G A57G], the yeast fitness was at most 0.5. As for GUUCCGUUGGCGUAAUGGUAACGCGUCUCCCUCCUAAGGAAAAGACUGCGGGUUCGAAUCCCGUACGGAACG [G41A G58A], the figure is 1; as for GUUCCGUUGGCGUAAUGGUAACGCGUCUCCCUCCUAAGGUGAGGACUGCGGGUUCGGGUCCCGUACGGAACG [A40U A43G A57G], at most 0.5. Next, GUUCCGUUGGCGUAAUGGUAACGCGUCUCCCUCCUAAGGUGCAGACUGCGGGUUCGAGUCCUGUACGAAACG [A40U A42C C62U G68A]: at most 0.5. GUUCCGUUGGCGUAAUGGUAACGCGUCUCCCUCCUAAGGACACGACUGCGGGUUCGAGUCCCGUACGGAACG [G41C A43C]: the yeast fitness came out at 0.731.

With GUUCCGUUGGCGUAAUGGUAACGCGUCUCCCUCCUAAGGUGAAGGCUGCGGGUUCGAGUCCCGUACGGAACG [A40U A45G], the yeast fitness worked out at 0.816. Turning to GUUCCGUUGGCGUAAUGGUAACGCGUCUCCCUCCUAAGGUGAAGUCUGCGGGUUCGAGUCCCGUACGGAACG [A40U A45U], the yeast fitness was 0.941.

With GUUCCGUUGGCGUAAUGGUAACGCGUCUCCCUCCUAAGGACGAGACUGCGAGUUCGAGUCCCGUACGGAACG [G41C A42G G51A], the yeast fitness stood at 0.538.

With GUUCCGUUGGCGUAAUGGUAACGCGUCUCCCUCCUAAGGACAAGAUUGCGGGUUCGAGUCCCGUACGGAACG [G41C C46U], the yeast fitness worked out at 1.03. As for GUUCCGUUGGCGUAAUGGUAACGCGUCUCCCUCCUAAGGUGAAGACUGAGGGUUCGGGUCCUGUACGGAACG [A40U C49A A57G C62U], the figure is at most 0.5. Next, GUUCCGUUGGCGUAAUGGUAACGCGUCUCCCUCCUAAGGUGAAAACUGCGGGUUCGAGUCCCGUUCGGAACG [A40U G44A A65U]: 0.51; GUUCCGUUGGCGUAAUGGUAACGCGUCUCCCUCCUAAGGUGAAGACUGCGGGUUUGAGUCGCGUACGGAACG [A40U C55U C61G]: 0.507; GUUCCGUUGGCGUAAUGGUAACGCGUCUCCCUCCUAAGGUGAAGACUGCGGGUACGAGUGCCGUACCGAACG [A40U U54A C60G G67C]: 0.599.

For the variant GUUCCGUUGGCGUAAUGGUAACGCGUCUCCCUCCUAAGGACAAGACUGCGGGUUCGAGUCCCGUCCGGAACG [G41C A65C], the yeast fitness came to 0.794.

In the case of GUUCCGUUGGCGUAAUGGUAACGCGUCUCCCUCCUAAGGUGAACACUGCGGGGUCGAGUCCCGUACGGAACG [A40U G44C U53G], the yeast fitness was at most 0.5. As for GUUCCGUUGGCGUAAUGGUAACGCGUCUCCCUCCUAAGGAAAAGACUGCGGGUUCGAGUCUCGUACGGAACG [G41A C61U], the figure is 0.786.

Regarding GUUCCGUUGGCGUAAUGGUAACGCGUCUCCCUCCUAAGGAAAAGACUGCGGGUUAGAGUCCCGUACGGAACG [G41A C55A], the yeast fitness came out at 0.661. Next, GUUCCGUUGGCGUAAUGGUAACGCGUCUCCCUCCUAAGGACUAGACUGCGGGUUCGAGUCCCGCACGCAACG [G41C A42U U64C G68C]: at most 0.5; GUUCCGUUGGCGUAAUGGUAACGCGUCUCCCUCCUAAGGUGAAGACUGCGGGUUCGAGUCCCGUACUGAACG [A40U G67U]: 0.797. GUUCCGUUGGCGUAAUGGUAACGCGUCUCCCUCCUAAGGACGAGACUGCGGGUUCGAGUCCCGUACGGAGCG [G41C A42G A70G]: the yeast fitness worked out at 0.593. Next, GUUCCGUUGGCGUAAUGGUAACGCGUCUCCCUCCUAAGGACAAGACUGCGGGUUCGAGUCCCGUAAGGAACG [G41C C66A]: 0.621; GUUCCGUUGGCGUAAUGGUAACGCGUCUCCCUCCUAAGGAAAAGACUGUGGGUUCGAGUCCCAUACGGAACG [G41A C49U G63A]: 0.678. For GUUCCGUUGGCGUAAUGGUAACGCGUCUCCCUCCUAAGGAAAAGACUGCGGGUUCGAGUGCCGUACGGAACG [G41A C60G], the yeast fitness stood at 0.646. Next, GUUCCGUUGGCGUAAUGGUAACGCGUCUCCCUCCUAAGGACAAGACUGCGGCUUCGAGUCCCGUUCGGAACG [G41C G52C A65U]: at most 0.5. Next, GUUCCGUUGGCGUAAUGGUAACGCGUCUCCCUCCUAAGGUGAAGACUGCGGGUCCGAGUACCGUACGGAACG [A40U U54C C60A]: at most 0.5; GUUCCGUUGGCGUAAUGGUAACGCGUCUCCCUCCUAAGGUGAAGACUGCGGGUUCGAGUCGCGUACGCAGCG [A40U C61G G68C A70G]: at most 0.5; GUUCCGUUGGCGUAAUGGUAACGCGUCUCCCUCCUAAGGUGCAAACUGCGAGUUCGAGUCCCGUGCGGAACG [A40U A42C G44A G51A A65G]: 0.542. As for GUUCCGUUGGCGUAAUGGUAACGCGUCUCCCUCCUAAGGUGAAGACUACGGGUUCGAGUACCGCACGGCACG [A40U G48A C60A U64C A69C], the figure is at most 0.5; as for GUUCCGUUGGCGUAAUGGUAACGCGUCUCCCUCCUAAGGAAAAGACUGCGGGUUCGAGUCCCGUACUCAACG [G41A G67U G68C], 0.507. On to GUUCCGUUGGCGUAAUGGUAACGCGUCUCCCUCCUAAGGUGAAGACUGCGGGUUCGAGUCGCGUACGCAACG [A40U C61G G68C], for which the yeast fitness was 0.571. Next, GUUCCGUUGGCGUAAUGGUAACGCGUCUCCCUCCUAAGGUGAAGACUGCGGGUUCGAGACCCGUACGGAACG [A40U U59A]: 0.678.

In the case of GUUCCGUUGGCGUAAUGGUAACGCGUCUCCCUCCUAAGGUGAAGACAGCGGGUUCGAGUCCCGUACGGAACG [A40U U47A], the yeast fitness came to 0.856.
